Source: PubChem (several laboratories)
Lmaj promast: Leishmania major promastigote growth inhibition, primary screen | AID 1063, 2008 | inhibition, % at 10 µM | 200,000 tested, 9% active | Leishmania major promastigotes, resazurin fluorescence viability;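 note: promastigotes grown with compound for 44 hours at 28 °C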
Diaphorase act: compounds boosting diaphorase resazurin reduction – biochemical, uHTS, resorufin fluorescence, counter-screen for diaphorase-coupled primary assays, primary screen; Diaphorase/resazurin coupled assay, 16 min; hits give high values; 1 = vehicle wells, 0 = NADH-free wells; activation factor at 20 µM; 190,000 tested, 0.005% active; AID 1229, 2008;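 active = diaphorase activity raised at least twofold by the compound at 20 µM; inactive = activation factor below 2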
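Test system: Clostridium kluyveri diaphorase, purified enzyme. Buffer or medium: 50 mM HEPES pH 7.4 buffer plus MgCl2 and Tween 20. Also added: 0.114 mM NADH and 0.1 mM resazurin, final amounts. Dosing: compound 20 µM once, DMSO 1%. Schedule: 16 min enzyme reaction, ambient temperature. Detection: fluorescence of resorufin, 544 nm excitation, 590 nm emission.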
Diaph inh CS: diaphorase inhibitors and chemical oxidizers, primary screen, counter-screen for diaphorase-coupled primary assays, biochemical, uHTS, resorufin fluorescence; AID 1217, 2008; diaphorase resazurin-to-resorufin fluorescence, NADH, 16 min; bacterial (C. kluyveri) enzyme, not human; 190,000 tested, 0.69% active; inhibition, % at 20 µM;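 active = primary screen inhibition at 20 µM above a set limit, cut at about 50% in these data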
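System: Bacterial diaphorase enzyme (C. kluyveri) | Incubation: 16-min room-temperature incubation before reading | Benchmarks: No-NADH positive control and DMSO neutral control | Measured by: Resorufin fluorescence 544/590 nm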
G6PDH CS: L. mesenteroides G6PDH inhibitors, counter-screen for G6PDH-coupled screening assays, biochemical, Leuconostoc mesenteroides enzyme; glucose-6-phosphate dehydrogenase [Leuconostoc mesenteroides]; Purified L. mesenteroides G6PDH, diaphorase/resazurin coupled fluorescence, 45 min; inhibition, % at 5 µM; 200,000 tested, 0.12% active
Redox H2O2 prof: compounds producing H2O2 with reducing agent – biochemical, NIH compound library profiling, artefact control for MLSCN library redox annotation, primary screen; DTT-dependent redox cycling H2O2, phenol red/HRP absorbance; 100% = 100 µM peroxide control, 0% = buffer; activation, % at 10 µM; 200,000 tested, 0.03% active;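 active = activation of at least 50% relative to the plate's high and low controls in the primary single-dose screen; inactive = activation below 50%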;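 note: compound incubated with DTT at 0.8 mM final as the reducing agent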
PfG6PD inh: PfG6PD enzyme inhibitors, primary screen, biochemical, fluorescence intensity, uHTS; glucose-6-phosphate dehydrogenase-6-phosphogluconolactonase (Plasmodium falciparum 3D7); 350,000 tested, 0.78% active; PfGluPho enzyme, NADPH resazurin-diaphorase fluorescence; inhibition, % at 20 µM;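 active = inhibition reaching at least a set limit at 20 µM in the primary screen, cut at about 59% in these data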
Of the large screens only hits and unclear results are named; the others gave an inactive call. The sample as a whole holds a higher share of hits than the screen did. Cut-off read from the data, not from the text of the source, unless noted: active = inhibition above about 50%; inactive = the rest.

COc1ccc(C(c2ccc(OC)cc2)C(Cl)(Cl)Cl)cc1	none (no result: Lmaj promast, Diaphorase act, Diaph inh CS, G6PDH CS, Redox H2O2 prof)
CCC1CN1P(=O)(N1CCCC1)N1CC1CC (centres undefined)	none (no result: Lmaj promast, Diaphorase act, Diaph inh CS, G6PDH CS, Redox H2O2 prof)
O=C(c1ccc(Cl)cc1)C1CCCN(Cc2cccc3cnccc23)C1 (centres undefined)	Lmaj promast 99
Cc1cccc(N2C(=O)NC(=O)/C(=C\c3ccc4c(c3)CCCN4Cc3ccccc3)C2=O)c1	none
CN(C)CCOC(=O)c1cn(Cc2ccccc2)c2ccccc12	Lmaj promast 100
COC12CCC3(CC1C(C)(O)C(C)(C)C)[C@H]1Cc4ccc(O)c5c4[C@@]3(CCN1CC1CC1)C2O5 (some centres undefined)	none (no result: Lmaj promast, Diaphorase act, Diaph inh CS, G6PDH CS, Redox H2O2 prof)
Cc1ccc(C(=O)N2CC2C)cc1 (centres undefined)	none (no result: Lmaj promast, Diaphorase act, Diaph inh CS, G6PDH CS, Redox H2O2 prof)
c1cc2c(cc1CCNC1C3CC4CC(C3)CC1C4)OCO2 (centres undefined)	Lmaj promast 86
O=C(NCC(c1cccnc1)N1CCN(c2ccccc2F)CC1)Oc1ccccc1 (centres undefined)	Lmaj promast 96.7
COc1ccc(CCC(C)NCCc2ccccc2)cc1 (centres undefined)	Lmaj promast 89
O=C(c1cc(F)ccc1F)C1CCCN(Cc2cc(Cl)ccc2O)C1 (centres undefined)	none (no result: Lmaj promast, Diaphorase act, Diaph inh CS, G6PDH CS, Redox H2O2 prof)
O=C(COc1ccccc1)N1CCN(CC(O)COc2ccccc2)CC1 (centres undefined)	none
CCC(C)n1c(O)c(/C=N/NC(=O)c2ccncc2)c(=O)[nH]c1=S (centres undefined)	Lmaj promast 100
CCN(CC)CC(O)c1ccc(C2CCCC2)cc1 (centres undefined)	Lmaj promast 94
O=C1NC(=O)C(Nc2ccccc2)C(=O)N1	none (no result: Lmaj promast, Diaphorase act, Diaph inh CS, G6PDH CS, Redox H2O2 prof)
CNC(=S)NC1CC2CCCC(C1)N2CC(C)C (centres undefined)	none
CCOC(=O)C1CCN(/C=C2/C(=O)NC(=S)N(c3cccc(OC)c3)C2=O)CC1	none
Cc1ccc(C2(O)CC(C)N(C)CC2C)cc1 (centres undefined)	Lmaj promast 88
CN1C2CCC1/C(=C/c1ccccn1)C(=O)/C2=C\c1ccccn1	Lmaj promast 100.5
CCOC(C(=O)OCCCN(CC)CC)(c1ccccc1)c1ccccc1	Lmaj promast 100
CC(=O)OC1N=C(c2ccccc2)c2cc(C)ccc2NC1=O (centres undefined)	Lmaj promast 74.7
Fc1ccc(CNCCc2ccc3c(c2)OCO3)cc1	none (no result: Lmaj promast, Diaphorase act, Diaph inh CS, G6PDH CS, Redox H2O2 prof)
CN1C(=O)C(C)(C2=CCCCC2)C(=O)NC1=S (centres undefined)	none (no result: Lmaj promast, Diaphorase act, Diaph inh CS, G6PDH CS, Redox H2O2 prof)
O=C(N/N=C/c1c(O)n(Cc2ccc(F)cc2)c(=S)[nH]c1=O)c1ccncc1	none (no result: Lmaj promast, Diaphorase act, Diaph inh CS, G6PDH CS, Redox H2O2 prof)
CCN(CC)C(=O)c1ccc(NC(=O)c2cc(S(=O)(=O)N3CCCCCC3)ccc2OC)cc1	none (no result: Lmaj promast, Diaphorase act, Diaph inh CS, G6PDH CS, Redox H2O2 prof)
CCOC(=O)c1c(N)n(CCN2CCCCC2)c2nc3ccccc3nc12	Lmaj promast 55
O=C(c1ccc2c3c(cccc13)CC2)C1CCCN(CC2CC2)C1 (centres undefined)	Lmaj promast 99
O=C(COc1ccc(Cl)cc1)N1CCN(C/C=C/c2ccccc2)CC1	Lmaj promast 89
CC/C(=N\Nc1ccccc1)c1c(O)n(-c2ccc(OC)cc2)c(=O)[nH]c1=O	none (no result: Lmaj promast, Diaphorase act, Diaph inh CS, G6PDH CS, Redox H2O2 prof)
CN1C(=O)NC(=O)/C(=C/c2ccc([N+](=O)[O-])o2)C1=O	none (no result: Lmaj promast, Diaphorase act, Diaph inh CS, G6PDH CS, Redox H2O2 prof)
Cc1cc(Cl)ccc1OCCCC(=O)NCc1cccs1	Lmaj promast 60
CCC1(OC(=O)c2ccccc2)CC(C)N(C)CC1C (centres undefined)	none (no result: Lmaj promast, Diaphorase act, Diaph inh CS, G6PDH CS, Redox H2O2 prof)
O=C1CN=C(c2ccccc2)c2cc(Br)ccc2N1Cc1cc(=O)n2ccccc2n1	Lmaj promast 82
CC1CCC(NCCc2ccc3c(c2)OCO3)CC1 (centres undefined)	Lmaj promast 93
C=CC[C@@H](CC/C=C/C=C/CC/C=C\[C@@H]1CSC([C@@H]2C[C@@H]2C)=N1)OC	none (no result: Lmaj promast, Diaphorase act, Diaph inh CS, G6PDH CS, Redox H2O2 prof)
